In ChEMBL document CHEMBL1129572, “Synthesis and pharmacological properties of novel 8-substituted imidazobenzodiazepines: high-affinity, selective probes for alpha 5-containing GABAA receptors” (J Med Chem, 1996):

Tests used:
[1] = target: T1, GABA-A receptor; alpha-1/beta-2/gamma-2 (Homo sapiens, UniProt P14867+P18507+P47870); experiment: Binding affinity for human GABA-A receptor alpha-1-beta-2-gamma-2 expressed in L(tk-) cell membranes
T1 sequence (P14867 whole entry): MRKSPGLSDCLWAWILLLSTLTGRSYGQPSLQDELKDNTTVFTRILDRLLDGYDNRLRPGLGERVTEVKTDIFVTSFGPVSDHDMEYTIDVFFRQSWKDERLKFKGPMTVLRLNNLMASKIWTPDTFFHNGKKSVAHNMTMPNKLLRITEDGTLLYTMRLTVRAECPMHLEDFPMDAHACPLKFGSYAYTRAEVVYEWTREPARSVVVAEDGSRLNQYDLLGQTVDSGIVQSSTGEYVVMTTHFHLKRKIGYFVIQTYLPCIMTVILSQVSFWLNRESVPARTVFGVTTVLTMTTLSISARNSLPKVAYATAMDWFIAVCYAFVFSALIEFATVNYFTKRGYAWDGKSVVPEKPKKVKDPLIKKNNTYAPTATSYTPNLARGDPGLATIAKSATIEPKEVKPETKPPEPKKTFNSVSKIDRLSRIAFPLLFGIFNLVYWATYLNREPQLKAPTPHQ
T1 sequence (P47870 whole entry): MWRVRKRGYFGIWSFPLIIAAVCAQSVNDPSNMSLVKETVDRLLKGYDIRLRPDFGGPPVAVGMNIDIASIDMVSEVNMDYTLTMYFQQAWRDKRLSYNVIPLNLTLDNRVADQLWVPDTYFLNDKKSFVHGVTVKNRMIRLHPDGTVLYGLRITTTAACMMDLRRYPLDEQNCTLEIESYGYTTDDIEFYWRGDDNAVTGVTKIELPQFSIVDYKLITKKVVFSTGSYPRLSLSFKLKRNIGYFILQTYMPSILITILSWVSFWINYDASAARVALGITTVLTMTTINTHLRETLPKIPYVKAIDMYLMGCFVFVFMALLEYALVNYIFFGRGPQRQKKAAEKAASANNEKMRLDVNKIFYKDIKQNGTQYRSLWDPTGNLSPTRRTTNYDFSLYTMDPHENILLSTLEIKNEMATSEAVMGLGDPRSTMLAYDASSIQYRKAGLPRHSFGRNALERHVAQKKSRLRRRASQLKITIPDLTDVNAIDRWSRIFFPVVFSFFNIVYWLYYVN
T1 sequence (P18507 whole entry): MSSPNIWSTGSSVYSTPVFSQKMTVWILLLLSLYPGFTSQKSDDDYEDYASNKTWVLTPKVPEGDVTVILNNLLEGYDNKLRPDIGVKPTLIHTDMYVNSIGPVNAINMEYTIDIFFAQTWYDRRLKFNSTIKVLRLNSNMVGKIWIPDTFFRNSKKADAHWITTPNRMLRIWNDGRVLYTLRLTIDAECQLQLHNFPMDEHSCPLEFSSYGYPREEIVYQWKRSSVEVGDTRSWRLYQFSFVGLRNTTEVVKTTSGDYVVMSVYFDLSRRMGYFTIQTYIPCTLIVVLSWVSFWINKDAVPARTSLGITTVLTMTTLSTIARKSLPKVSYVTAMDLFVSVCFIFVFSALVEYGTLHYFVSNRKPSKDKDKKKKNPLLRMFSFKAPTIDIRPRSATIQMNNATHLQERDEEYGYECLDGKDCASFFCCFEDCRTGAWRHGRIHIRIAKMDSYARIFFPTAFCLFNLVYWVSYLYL

[2] = target: GABA A receptor alpha-6/beta-2/gamma-2 (Homo sapiens, UniProt P18507+P47870+Q16445); experiment: Binding affinity for human GABA-A receptor alpha-6-beta-2-gamma-2 expressed in L(tk-) cell membranes
Chain of GABA A receptor alpha-6/beta-2/gamma-2 (Q16445 whole entry, one chain of several): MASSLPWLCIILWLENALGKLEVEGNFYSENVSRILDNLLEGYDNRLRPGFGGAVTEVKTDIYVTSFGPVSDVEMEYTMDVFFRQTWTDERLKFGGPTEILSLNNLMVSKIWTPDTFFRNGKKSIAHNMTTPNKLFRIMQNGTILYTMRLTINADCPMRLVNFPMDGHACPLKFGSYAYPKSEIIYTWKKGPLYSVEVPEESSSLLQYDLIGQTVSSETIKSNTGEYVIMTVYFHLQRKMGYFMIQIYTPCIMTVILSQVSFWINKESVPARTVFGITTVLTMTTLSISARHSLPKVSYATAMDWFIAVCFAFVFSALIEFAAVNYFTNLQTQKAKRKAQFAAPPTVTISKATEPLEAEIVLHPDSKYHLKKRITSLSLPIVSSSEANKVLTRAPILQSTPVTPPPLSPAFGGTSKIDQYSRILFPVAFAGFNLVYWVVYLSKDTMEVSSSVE

[3] = target: T2, GABA A receptor alpha-3/beta-2/gamma-2 (Homo sapiens, UniProt P18507+P34903+P47870); experiment: Binding affinity for human GABA-A receptor alpha-3-beta-2-gamma-2 expressed in L(tk-) cell membranes
T2 sequence (P47870 whole entry): T1 sequence (P47870 whole entry)
T2 sequence (P18507 whole entry): T1 sequence (P18507 whole entry)
T2 sequence (P34903 whole entry): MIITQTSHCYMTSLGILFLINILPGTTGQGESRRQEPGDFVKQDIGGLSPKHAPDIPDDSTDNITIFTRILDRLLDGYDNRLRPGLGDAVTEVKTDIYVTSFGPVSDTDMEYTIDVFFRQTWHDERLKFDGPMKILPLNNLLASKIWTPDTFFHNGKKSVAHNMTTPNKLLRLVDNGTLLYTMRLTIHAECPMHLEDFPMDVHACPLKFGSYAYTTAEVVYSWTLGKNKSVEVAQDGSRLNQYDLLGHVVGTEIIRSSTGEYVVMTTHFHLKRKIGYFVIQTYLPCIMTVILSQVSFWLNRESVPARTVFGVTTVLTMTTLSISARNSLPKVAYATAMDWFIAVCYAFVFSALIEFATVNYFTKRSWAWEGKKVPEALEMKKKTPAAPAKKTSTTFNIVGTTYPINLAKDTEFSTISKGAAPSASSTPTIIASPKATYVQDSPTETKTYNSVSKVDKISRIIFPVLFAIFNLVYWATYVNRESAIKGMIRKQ

[4] = Binding affinity for human GABA-A receptor alpha-5--beta-2-gamma-2 expressed in L(tk-) cell membranes
Method in brief: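 Competition binding on membranes of Ltk cells expressing human αxβ2γ2 receptors. Radioligand was [3H]Ro 15-1788, or [3H]Ro 15-4513 for α6β2γ2. Ki is the mean of two determinations differing by less than 10%.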

[5] = target: T3, GABA A receptor alpha-2/beta-2/gamma-2 (Homo sapiens, UniProt P18507+P47869+P47870); experiment: Binding affinity for human GABA-A receptor alpha-2-beta-2-gamma-2 expressed in L(tk-) cell membranes
T3 sequence (P47870 whole entry): T1 sequence (P47870 whole entry)
T3 sequence (P18507 whole entry): T1 sequence (P18507 whole entry)
T3 sequence (P47869 whole entry): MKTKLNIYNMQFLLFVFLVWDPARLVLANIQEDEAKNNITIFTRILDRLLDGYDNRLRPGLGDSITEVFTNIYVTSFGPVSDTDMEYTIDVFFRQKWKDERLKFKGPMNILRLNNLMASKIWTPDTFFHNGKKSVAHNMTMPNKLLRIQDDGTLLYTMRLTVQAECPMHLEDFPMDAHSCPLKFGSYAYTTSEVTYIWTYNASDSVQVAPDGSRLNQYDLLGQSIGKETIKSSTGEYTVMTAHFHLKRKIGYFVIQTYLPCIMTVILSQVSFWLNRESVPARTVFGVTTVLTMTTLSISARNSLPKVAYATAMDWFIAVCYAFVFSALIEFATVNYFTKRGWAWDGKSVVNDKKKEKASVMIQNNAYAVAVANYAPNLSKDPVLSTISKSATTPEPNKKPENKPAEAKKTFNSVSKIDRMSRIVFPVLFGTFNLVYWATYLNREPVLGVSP

Homo sapiens = species: Homo sapiens; experiment: Relative binding affinity for GABA-A receptor alpha-5 over alpha1 subunits
Mus musculus [6] = species: Mus musculus; experiment: Convulsant activity was evaluated; assay type: functional
Method in brief: (§1)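 Adult male NIH/Swiss mice (~30 g) got a single ip injection of graded doses (up to 40 or 80 mg/kg) or vehicle, suspended in 10% diluted Emulphor:90% saline with warming and sonication. They were observed 10 min; tonic/clonic convulsions with loss of righting reflex were scored. CD50 is the dose seizing half the maximal number convulsing, by nonlinear regression.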

Mus musculus [7] = species: Mus musculus; experiment: Dose required for 50% seizure of maximum number of animals; assay type: functional; method in brief: as §1
Mus musculus [8] = species: Mus musculus; experiment: Anticonvulsant activity against convulsions induced by Compound 9; assay type: functional
Method in brief: (§2)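 Male NIH/Swiss mice (~30 g) given graded ip doses of zolpidem, flumazenil or vehicle in 10% diluted Emulphor:90% saline. 10 min later they were challenged ip with DMCM (7.5 mg/kg) or the convulsant test ligand (20 mg/kg). Convulsions were observed; N = 5–10 per dose. ED50 came from nonlinear regression.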

Mus musculus [9] = species: Mus musculus; experiment: Anticonvulsant activity against convulsions induced by DMCM; assay type: functional; method in brief: as §2
Mus musculus [10] = species: Mus musculus; experiment: Convulsant activity was evaluated in mice; assay type: functional; method in brief: as §1
[11] = target: T4, Gamma-aminobutyric acid receptor subunit alpha-5 (Rattus norvegicus, UniProt P19969); experiment: Inhibition of [3H]flunitrazepam binding to alpha-5 GABA-A receptor of rat hippocampal membranes; assay type: cell membranes, Membrane
T4 sequence (P19969 whole entry): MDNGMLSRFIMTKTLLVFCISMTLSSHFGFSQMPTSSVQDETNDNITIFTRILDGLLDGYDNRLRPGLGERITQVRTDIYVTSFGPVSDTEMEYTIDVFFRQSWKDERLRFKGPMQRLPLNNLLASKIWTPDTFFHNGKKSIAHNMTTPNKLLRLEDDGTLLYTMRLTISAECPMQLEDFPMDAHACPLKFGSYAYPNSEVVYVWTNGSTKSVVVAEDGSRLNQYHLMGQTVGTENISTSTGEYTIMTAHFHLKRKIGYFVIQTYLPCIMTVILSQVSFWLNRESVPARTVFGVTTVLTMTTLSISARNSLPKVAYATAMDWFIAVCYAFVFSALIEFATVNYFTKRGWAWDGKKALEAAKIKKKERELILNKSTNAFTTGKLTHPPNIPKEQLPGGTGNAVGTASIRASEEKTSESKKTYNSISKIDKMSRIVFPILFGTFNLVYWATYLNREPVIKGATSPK
Method in brief: (§3)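 Male Sprague–Dawley rat hippocampal or cerebellar membranes, washed in 50 mM Tris-citrate pH 7.4. They were incubated with ~1 nM [3H]flunitrazepam (final) plus NaCl, 120 min at 0–4 °C, then filtered. Nonspecific binding was set with 10 µM Ro 15-1788. IC50 used 8–12 concentrations; hippocampal data were fitted two-site (F test). Four experiments, mean ± SEM.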

[12] = target: GABA-A receptor; anion channel; experiment: Inhibition of [3H]flunitrazepam binding to GABA-A receptor of rat cerebral membranes; assay type: cell membranes, Membrane; method in brief: as §3
[13] = target: T4, Gamma-aminobutyric acid receptor subunit alpha-5; experiment: Inhibition of [3H]flunitrazepam binding to high affinity GABA-A receptor of rat hippocampal membranes; assay type: cell membranes, Membrane; method in brief: as §3
[14] = target: GABA-A receptor; anion channel; experiment: (§4) Inhibition of [3H]flunitrazepam binding to low affinity GABA-A receptor of rat hippocampal membranes; assay type: cell membranes, Membrane; method in brief: as §3
[15] = target: GABA-A receptor; anion channel; experiment: as §4; assay type: cell membranes, Membrane; method in brief: as §3; remark: listed apart in the source
[16] = target: T4, Gamma-aminobutyric acid receptor subunit alpha-5; experiment: Inhibition of [3H]flunitrazepam binding to alpha5 GABA-A receptor of rat hippocampal membranes; assay type: cell membranes, Membrane; method in brief: as §3
Mus musculus [17] = species: Mus musculus; experiment: Proconvulsant potency at which 50% of the animals (mice) convulsed 15 min after receiving PTZ.; assay type: functional; conditions: read-out: PD50
Method in brief: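 Mice got a single ip dose of the ligand or vehicle, then PTZ (40 mg/kg ip) 15 min later, and were observed 10 min. N = 5–10 per group. PD50 is the dose at which 50% of animals convulsed, by nonlinear regression.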

SMILES | Ki [1] | Ki [2] | Ki [3] | Ki [4] | Ki [5] | Ratio (Homo sapiens) | CD50 (Mus musculus [7]) | further results
CC#Cc1ccc2c(c1)C(=O)N(C)Cc1c(C(=O)OCC)ncn1-2 | 10.1 nM | > 100 nM | 16.5 nM | 1.7 nM | 22.2 nM | 6 | – | –
CCOC(=O)c1ncn2c1CN(C)C(=O)c1cc(CC)ccc1-2 | 20.4 nM | 176 nM | 26.1 nM | 1.5 nM | 27 nM | 13.8 | – | –
CCOC(=O)c1ncn2c1CN(C)C(=O)c1cc(N=[N+]=[N-])ccc1-2 [Ro-154513] | – | – | – | 0.26 nM | – | – | – | –
CCc1ccc2c(c1)C(=O)N(C)Cc1c(C(=O)OC(C)(C)C)ncn1-2 | 14.8 nM | 22.9 nM | 25.3 nM | 1.7 nM | 56 nM | 8.6 | – | –
C#Cc1ccc2c(c1)C(=O)N(C)Cc1c(C(=O)OCC)ncn1-2 | 28.4 nM | 28.8 nM | 25.8 nM | 0.5 nM | 21.4 nM | 60 | 24 mg/kg | Activity (Mus musculus [6]): 70%
CCOC(=O)c1ncn2c1CN(C)C(=O)c1cc(F)ccc1-2 [FLUMAZENIL] | – | – | – | – | – | – | – | ED50 (Mus musculus [8]): 3.8 mg/kg; ED50 (Mus musculus [9]): 2.3 mg/kg
CN1Cc2c(C(=O)OC(C)(C)C)ncn2-c2ccc(Br)cc2C1=O | 11.4 nM | 9.4 nM | 9.2 nM | 0.5 nM | 10.7 nM | 24 | – | –
CCOC(=O)c1ncn2c1CN(C)C(=O)c1cc(C#C[Si](C)(C)C)ccc1-2 | – | 114 nM | 198 nM | 5 nM | 142 nM | 24 | 70.9 mg/kg | Activity (Mus musculus [10]): 85%
C#Cc1ccc2c(c1)C(=O)N(C)Cc1c(C(=O)OC(C)(C)C)ncn1-2 | 26.9 nM | 5.1 nM | 18.7 nM | 0.4 nM | 26.3 nM | 67.3 | 5.9 mg/kg | IC50 [11]: 0.33 nM; IC50 [12]: 79.8 nM; IC50 [13]: 0.6 nM; IC50 [14]: 85.6 nM; IC50 [15]: 70.7 nM; IC50 [16]: 67.2 nM; Activity (Mus musculus [10]): 80%
CN1Cc2c(C(=O)OC(C)(C)C)ncn2-c2ccc(C#C[Si](C)(C)C)cc2C1=O | 197 nM | 58.6 nM | 255 nM | 2.61 nM | 143 nM | 75.5 | 2.3 mg/kg | Activity (Mus musculus [10]): 22%; ED50 (Mus musculus [17]): 40 mg/kg
CCOC(=O)c1ncn2c1CN(C)C(=O)c1cc(C#CC[Si](C)(C)C)ccc1-2 | > 300 nM | > 300 nM | > 300 nM | > 300 nM | > 300 nM | – | – | –
Cc1ccc(-c2nc3ccc(C)cn3c2CC(=O)N(C)C)cc1 [ZOLPIDEM] | – | – | – | – | – | – | – | ED50 (Mus musculus [8]): 7 mg/kg; ED50 (Mus musculus [9]): 0.4 mg/kg
